Measured values from ChEMBL document CHEMBL1146236, “Antineoplastic agents. 560. Isolation and structure of kitastatin 1 from an Alaskan Kitasatospora sp” (2007).
Values after ≈ are worked out from the molar mass of the structure shown.

How the values were obtained:
[1] = test system: Cryptococcus neoformans; test: Antifungal activity against Cryptococcus neoformans ATCC 90112; format: functional
Outline: (§1)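 Broth microdilution susceptibility testing, following NCCLS reference methods (M7-A5 for bacteria, M27-A2 for yeasts). Compounds reconstituted in sterile DMSO and diluted in the appropriate medium just before testing. MIC was the lowest concentration giving complete inhibition of visible growth (optically clear).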

[2] = test system: KM-20L2; test: Growth inhibition of human KM20L2 cells after 48 hrs by sulforhodamine B assay; format: functional; conditions: KM-20L2, 48 h
Outline: (§2)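 Cells in 5% fetal bovine serum/RPMI1640 were seeded and preincubated 24 h, then exposed to serial compound dilutions for 48 h. Plates were TCA-fixed, stained with sulforhodamine B and read by microplate reader. ED50 (concentration giving 50% reduction in net protein increase) was calculated from optical density data.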

[3] = test system: NCI-H460; test: Growth inhibition of human NCI-H460 cells after 48 hrs by sulforhodamine B assay; format: functional; conditions: NCI-H460, 48 h; outline: as §2
[4] = test system: DU-145; test: Growth inhibition of human DU145 cells after 48 hrs by sulforhodamine B assay; format: functional; conditions: DU-145, 48 h; outline: as §2
[5] = test system: BXPC-3; test: Growth inhibition of human BXPC3 cells after 48 hrs by sulforhodamine B assay; format: functional; conditions: BXPC-3, 48 h; outline: as §2
[6] = test system: SF-268; test: Growth inhibition of human SF268 cells after 48 hrs by sulforhodamine B assay; format: functional; conditions: SF-268, 48 h; outline: as §2
[7] = test system: MCF7; test: Growth inhibition of human MCF7 cells after 48 hrs by sulforhodamine B assay; format: functional; conditions: MCF7, 48 h; outline: as §2
[8] = test system: P388; test: Growth inhibition of mouse P388 cells after 48 hrs by Coulter particle counting; conditions: P388, 48 h, read-out: ED50 (the source's name)
[9] = test system: Enterococcus faecalis; test: Antibacterial activity against Enterococcus faecalis ATCC 29212; format: functional; outline: as §1
[10] = test system: Micrococcus luteus; test: Antibacterial activity against Micrococcus luteus Presque Isle 456; format: functional
Outline: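 Broth microdilution susceptibility test per NCCLS standards, strain Presque Isle 456. Compound reconstituted in sterile DMSO, diluted in the appropriate medium immediately before testing. MIC taken as the lowest concentration giving complete inhibition of visible growth (optically clear).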

| Structure (SMILES) | MIC [1] [ng/mL] | GI50 [2] [ng/mL] | GI50 [3] [ng/mL] | GI50 [4] [ng/mL] | GI50 [5] [ng/mL] | GI50 [6] [ng/mL] | GI50 [7] [ng/mL] | EC50 [8] [ng/mL] | MIC [9] [ng/mL] | MIC [10] [ng/mL] |
| --- | --- | --- | --- | --- | --- | --- | --- | --- | --- | --- |
| CCC(C)[C@@H]1OC(=O)[C@H](C)OC(=O)[C@@H](NC(=O)c2cccc(NC=O)c2O)[C@@H](C)OC(=O)[C@H](CC(C)C)OC(=O)C(C)(C)C(=O)[C@H](CC(C)C)NC1=O (stereo not given in full) [RESPIRANTIN] | 2000 (≈ 2670 nM) | 0.6 (≈ 0.802 nM) | 0.6 (≈ 0.802 nM) | 0.18 (≈ 0.241 nM) | 470 (≈ 628 nM) | 1.6 (≈ 2.14 nM) | 0.6 (≈ 0.802 nM) | 3.7 (≈ 4.95 nM) | – | – |
| CCC(C)[C@@H]1OC(=O)[C@H](C)OC(=O)[C@@H](NC(=O)c2cccc(N)c2O)[C@@H](C)OC(=O)[C@H](CC(C)C)OC(=O)C(C)(C)C(=O)[C@H](CC(C)C)NC1=O (stereo not given in full) [KITASTATIN] | 64000 (≈ 88900 nM) | 2.4 (≈ 3.33 nM) | < 1 | 2.6 (≈ 3.61 nM) | 6.6 (≈ 9.17 nM) | 3.5 (≈ 4.86 nM) | 4 (≈ 5.56 nM) | 45 (≈ 62.5 nM) | 64000 (≈ 88900 nM) | – |
| CCC(C)[C@@H]1OC(=O)[C@H](C)OC(=O)[C@@H](NC(=O)c2cccc(NC=O)c2O)[C@@H](C)OC(=O)[C@H](C(C)C)OC(=O)C(C)(C)C(=O)[C@H](CC(C)C)NC1=O (stereo not given in full) | – | 0.58 (≈ 0.79 nM) | 0.63 (≈ 0.859 nM) | < 0.1 | 1200 (≈ 1640 nM) | 16 (≈ 21.8 nM) | 0.64 (≈ 0.872 nM) | 33 (≈ 45 nM) | – | 64000 (≈ 87200 nM) |
